# Experimental data taken from ChEMBL document CHEMBL3763127, “Design, synthesis and biological evaluation of novel asperphenamate derivatives” (Eur J Med Chem, 2016).
# Activity calls are given as the source filed them. The calls are words filed in the database; no cut-off is given here.
# What was measured:
# Bel-7402 [1] = experiment: Induction of apoptosis in human Bel7402 cells assessed as accumulation at subG1 phase at 20 uM after 72 hrs by PI staining-based flow cytometric analysis (reference value: 2.87%); type: functional
# Bel-7402 [2] = experiment: Induction of apoptosis in human Bel7402 cells assessed as accumulation at subG1 phase at 20 uM after 48 hrs by PI staining-based flow cytometric analysis (reference value: 2.87%); type: functional
# HeLa [3] = experiment: Induction of apoptosis in human HeLa cells assessed as accumulation at subG1 phase at 20 uM after 72 hrs by PI staining-based flow cytometric analysis (reference value: 2.89%); type: functional
# HeLa [4] = experiment: Induction of apoptosis in human HeLa cells assessed as accumulation at subG1 phase at 20 uM after 48 hrs by PI staining-based flow cytometric analysis (reference value: 2.89%); type: functional
# MCF7 [5] = experiment: Induction of autophagy in human MCF7 cells at 10 uM after 72 hrs by MDC staining-based flow cytometric analysis (reference value: 2.54%); type: functional
# MCF7 [6] = experiment: Induction of autophagy in human MCF7 cells at 5 uM after 72 hrs by MDC staining-based flow cytometric analysis (reference value: 2.54%); type: functional
# MCF7 [7] = experiment: Induction of autophagy in human MCF7 cells assessed as increase in autophagosome formation at 5 and 10 uM after 72 hrs by MDC staining-based fluorescence microscopic analysis; type: functional, cell-based
# MCF7 [8] = experiment: Induction of cell cycle arrest in human MCF7 cells assessed as accumulation at S phase at 10 uM after 72 hrs by PI staining-based flow cytometric analysis (reference value: 27.09%); type: functional
# MCF7 [9] = experiment: Induction of cell cycle arrest in human MCF7 cells assessed as accumulation at G0/G1 phase at 10 uM after 72 hrs by PI staining-based flow cytometric analysis (reference value: 50.76%); type: functional
# MCF7 [10] = experiment: Induction of cell cycle arrest in human MCF7 cells assessed as accumulation at G2/M phase at 10 uM after 48 hrs by PI staining-based flow cytometric analysis (reference value: 19.85%); type: functional
# MCF7 [11] = experiment: Induction of cell cycle arrest in human MCF7 cells assessed as accumulation at G2/M phase at 10 uM after 24 hrs by PI staining-based flow cytometric analysis (reference value: 19.85%); type: functional
# HeLa [12] = experiment: Cytotoxicity against human HeLa cells after 3 days by MTT assay; type: functional, cell-based; details: 72 h
# In short: (§1)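 MCF-7, HeLa and BEL-7402 cells were grown in RPMI 1640 with 10% heat-inactivated FBS, 1 mM glutamine and penicillin/streptomycin at 37 °C under 5% CO2. They were exposed to compound for 3 days, then read by MTT at 570 nm. Viability was taken as treated/control absorbance, and IC50 was derived from it. Values are mean SD of three independent experiments.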
# MCF7 [13] = experiment: Induction of cell cycle arrest in human MCF7 cells assessed as accumulation at G0/G1 phase at 10 uM after 48 hrs by PI staining-based flow cytometric analysis (reference value: 50.76%); type: functional
# MCF7 [14] = experiment: Cytotoxicity against human MCF7 cells after 3 days by MTT assay; type: functional, cell-based; details: MCF7, 72 h; in short: as §1
# HeLa [15] = experiment: Induction of autophagy in human HeLa cells assessed as increase in autophagosome formation at 20 and 40 uM after 72 hrs by AO staining-based fluorescence microscopic analysis; type: functional, cell-based
# In short: (§2)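 Cells in RPMI 1640/10% FBS were exposed to compound or 0.1% DMSO for 72 h: MCF-7 at 5 and 10 µM, HeLa and BEL-7402 at 20 and 40 µM. They were incubated with […] acridine orange for 15 min, washed with PBS, and acidic vesicles were imaged by inverted fluorescence microscopy.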
# Bel-7402 [16] = experiment: Induction of autophagy in human Bel7402 cells assessed as increase in autophagosome formation at 20 and 40 uM after 72 hrs by AO staining-based fluorescence microscopic analysis; type: functional, cell-based; in short: as §2
# HeLa [17] = experiment: Induction of autophagy in human HeLa cells assessed as increase in LC3-2 level at 20 and 40 uM after 48 hrs by Western blot analysis; type: functional, cell-based
# In short: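 Cells were treated with or without compound for 48 h: MCF-7 at 5 and 10 µM, HeLa and BEL-7402 at 20 and 40 µM. Total protein (10 µg) in SDS sample buffer (pH 6.8) was run on 8–15% SDS-PAGE and transferred to PVDF. LC3-I/LC3-II were probed with HRP secondary antibody and ECL detection. The assay was repeated at least three times.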
# MCF7 [18] = experiment: Potency index, ratio of IC50 for cisplatin to IC50 for test compound for cytotoxicity against human MCF7 cells; type: functional
# [19] = Potency index, ratio of IC50 for cisplatin to IC50 for test compound for cytotoxicity against human Bel7402 cells; type: functional, Bel-7402
# Bel-7402 [20] = experiment: Induction of autophagy in human Bel7402 cells assessed as autophagic cell formation at 20 uM after 72 hrs by MDC staining-based flow cytometric analysis (reference value: 3.94%); type: functional
# Bel-7402 [21] = experiment: Induction of cell cycle arrest in human Bel7402 cells assessed as accumulation at G2/M phase at 20 uM after 72 hrs by PI staining-based flow cytometric analysis (reference value: 22.26%); type: functional
# HeLa [22] = experiment: Induction of autophagy in human HeLa cells assessed as autophagosome accumulation at 20 uM after 72 hrs by MDC staining-based flow cytometric analysis (reference value: 1.92%); type: functional
# Bel-7402 [23] = experiment: Induction of cell cycle arrest in human Bel7402 cells assessed as accumulation at S phase at 20 uM after 72 hrs by PI staining-based flow cytometric analysis (reference value: 25.01%); type: functional
# HeLa [24] = experiment: Induction of cell cycle arrest in human HeLa cells assessed as accumulation at S phase at 20 uM after 72 hrs by PI staining-based flow cytometric analysis (reference value: 24.17%); type: functional
# HeLa [25] = experiment: Induction of cell cycle arrest in human HeLa cells assessed as accumulation at G0/G1 phase at 20 uM after 72 hrs by PI staining-based flow cytometric analysis (reference value: 45.70%); type: functional
# Bel-7402 [26] = experiment: Induction of cell cycle arrest in human Bel7402 cells assessed as accumulation at G2/M phase at 20 uM after 48 hrs by PI staining-based flow cytometric analysis (reference value: 22.26%); type: functional
# Bel-7402 [27] = experiment: Induction of cell cycle arrest in human Bel7402 cells assessed as accumulation at S phase at 20 uM after 48 hrs by PI staining-based flow cytometric analysis (reference value: 25.01%); type: functional
# Bel-7402 [28] = experiment: Induction of cell cycle arrest in human Bel7402 cells assessed as accumulation at G0/G1 phase at 20 uM after 48 hrs by PI staining-based flow cytometric analysis (reference value: 49.44%); type: functional
# HeLa [29] = experiment: Induction of cell cycle arrest in human HeLa cells assessed as accumulation at G0/G1 phase at 20 uM after 48 hrs by PI staining-based flow cytometric analysis (reference value: 45.70%); type: functional
# HeLa [30] = experiment: Induction of cell cycle arrest in human HeLa cells assessed as accumulation at G2/M phase at 20 uM after 48 hrs by PI staining-based flow cytometric analysis (reference value: 25.44%); type: functional
# HeLa [31] = experiment: Induction of cell cycle arrest in human HeLa cells assessed as accumulation at S phase at 20 uM after 48 hrs by PI staining-based flow cytometric analysis (reference value: 24.17%); type: functional
structure (smiles),measurement,setting,value
Cc1ccc(S(=O)(=O)N[C@H](Cc2ccccc2)C(=O)OC[C@H](Cc2ccccc2)NC(=O)c2ccccc2)cc1,Activity,Bel-7402 [1],3.78%
same,Activity,Bel-7402 [2],3.01%
same,Activity,HeLa [3],2.43%
same,Activity,HeLa [4],2.12%
same,Activity,MCF7 [5],56.08%
same,Activity,MCF7 [6],40.31%
same,Activity,MCF7 [7],Active
same,Activity,MCF7 [8],28.08%
same,Activity,MCF7 [9],48.05%
same,Activity,MCF7 [10],20.05%
same,Activity,MCF7 [11],19.09%
same,IC50,HeLa [12],16.8 µM
same,Activity,MCF7 [13],48.81%
same,IC50,MCF7 [14],5.87 µM
same,Activity,HeLa [15],Active
same,Activity,Bel-7402 [16],Active
same,Activity,HeLa [17],Active
same,Ratio IC50,MCF7 [18],3
same,Ratio IC50,[19],1.6
same,Activity,Bel-7402 [20],23.66%
same,Activity,Bel-7402 [21],22.61%
same,Activity,HeLa [22],26.11%
same,Activity,Bel-7402 [23],26.88%
same,Activity,HeLa [24],25.91%
same,Activity,HeLa [25],48.1%
same,Activity,Bel-7402 [26],22.8%
same,Activity,Bel-7402 [27],26.01%
same,Activity,Bel-7402 [28],47.63%
same,Activity,HeLa [29],50.15%
same,Activity,HeLa [30],22.18%
same,Activity,HeLa [31],25.4%
